Source: PubChem BioAssay
Shown are actives, neighbours in structure and some others; about 4% of the full set was active somewhere.
OX1R antag-1 = OX1R (HCRTR1) antagonists, primary screen, fluorescence, CHO/OX1R cells, Fluo-8 calcium, orexin A; 330,000 tested, 0.43% active; Orexin/Hypocretin receptor type 1 (Homo sapiens), O43613; Fluo-8 calcium fluorescence; inhibition, % at 5 µM;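 active = inhibition above its plate's threshold, mean inhibition of all tested compounds on the plate plus 3 SD, cut at about 37% in these data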;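 also: 0% = orexin A challenge wells and 100% = SB-334867-A antagonist wells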
Target sequence (O43613 whole entry, looked up): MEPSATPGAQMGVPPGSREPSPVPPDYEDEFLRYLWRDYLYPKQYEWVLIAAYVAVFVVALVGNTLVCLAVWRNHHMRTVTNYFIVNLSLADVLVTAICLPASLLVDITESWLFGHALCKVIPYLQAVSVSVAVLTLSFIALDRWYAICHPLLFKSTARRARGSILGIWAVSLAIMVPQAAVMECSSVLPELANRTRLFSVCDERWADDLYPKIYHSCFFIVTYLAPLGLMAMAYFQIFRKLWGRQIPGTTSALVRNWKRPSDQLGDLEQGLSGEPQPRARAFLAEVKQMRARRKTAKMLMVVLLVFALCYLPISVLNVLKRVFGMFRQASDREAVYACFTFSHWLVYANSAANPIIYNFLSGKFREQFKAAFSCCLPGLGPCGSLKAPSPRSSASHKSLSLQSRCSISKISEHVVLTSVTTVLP
CHO parental Ca = ATP-evoked calcium signal inhibitors, parental CHO, primary screen, counter-screen for OX1R antagonist project, cell-based, fluorescence, Fluo-8 calcium dye; parental CHO-K1, ATP-induced calcium, Fluo-8 fluorescence; inhibition, % at 5.6 µM; 330,000 tested, 0.63% active; AID 463079, 2010;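 active = inhibition above that plate's mean sample inhibition plus 3 SD, cut at about 26% in these data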;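 also: 0% = ATP-challenged DMSO wells and 100% = DMSO wells without ATP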
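material = parental CHO cells | also added = ATP as calcium-mobilizing challenge | dosing = single point at 5.6 µM | detection = intracellular calcium via Fluo-8 no-wash fluorescent dye | read-out = % inhibition | benchmarks = low control ATP plus DMSO, high control DMSO only | repeats = one well per compound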
OX1R antag-2 = antagonists of human orexin 1 receptor (OX1R) | OX1R-expressing cells, FRET antagonist read-out | inhibition, % at 6.6 µM | 330,000 tested, 1.8% active | AID 485270, 2010 | Orexin/Hypocretin receptor type 1 (Homo sapiens), O43613; in the data active = inhibition mostly above about 38%, no sharp cut-off; inactive = mostly below about 40%;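 also: 0% = agonist challenge alone and 100% = reference antagonist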
TAAR1 antag = human TAAR1 antagonists, primary screen, Fluo-8 calcium fluorescence, CHO RD-HGA16 cells. Trace amine-associated receptor 1 (Homo sapiens), Q96RJ0. antagonist. inhibition, % at 3 µM. 360,000 tested, 1.5% active. AID 624466, 2012;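 active = inhibition above a per-plate cutoff, the mean inhibition of test compounds on that plate plus 3 SD, cut at about 49% in these data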;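 also: 0% = DMSO plus EC80 beta-PEA response and 100% = DMSO alone without agonist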
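Test system: RD-HGA16 CHO cells with stable hTAAR1 and Gα16 / Probe or stimulus: EC80 β-phenethylamine stimulus / Times: seeding 17-24 h prior, 75-min 37 °C, 30-min RT dye loading / Detection: Fluo-8 calcium-sensitive fluorescence / Read-out basis: % inhibition scaled between DMSO and EC80 PEA controls / Repeats: singlicate, one well per test compound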
TAAR1 agonist = human TAAR1 agonists, primary screen, Fluo-8 calcium fluorescence, CHO RD-HGA16 cells; vehicle wells 0%, saturating PEA agonist 100%; activation, % at 3 µM; AID 624467, 2012; Trace amine-associated receptor 1 (Homo sapiens), Q96RJ0; 360,000 tested, 0.99% active;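 active = activation above the mean activation of all test compounds in the run plus 3 SD, cut at about 38% in these data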
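test system = CHO RD-HGA16 cells carrying human TAAR1 plus Gα16 | schedule = 17-24 h seeding, 75 min 37 °C dye, 30 min RT | compound dosing = 3 µM single concentration | control set = DMSO and PEA EC100 | replicates = n 1 | signal = Fluo-8 fluorescence, 5 s baseline then 140 s kinetic read | measure = percent activation vs PEA EC100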
TAAR1 nonsel count = nonselective antagonists in TAAR1 counter-screen cells, counter-screen for hTAAR1 antagonist project, cell-based, fluorescence, calcium | shares compounds with TAAR1 antag | counterscreen cell line, antagonist mode | inhibition, % at 3 µM | 2,400 tested, 77% active; in the data active = inhibition above about 22%;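 also: CHO-Ga16 host cells stimulated with ATP at an EC80 level; 0% = agonist EC80 plus vehicle and 100% = vehicle without agonist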
TAAR1 antag conf = human TAAR1 antagonists, retest of hits, confirmation, cell-based, fluorescence | inhibition, % at 3 µM | 2,400 tested, 40% active | TAAR1-expressing cells, fluorescence antagonist read-out | shares compounds with TAAR1 antag; in the data active = inhibition above about 49%;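 also: CHO-Ga16 host cells challenged with agonist PEA near its EC80; 0% = agonist at EC80 plus vehicle and 100% = vehicle with no agonist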
Ga16 ag counter = calcium activation in Ga16-expressing cells, counter-screen for TAAR1 antagonist project, cell-based, fluorescence | activation, % at 3 µM | shares compounds with TAAR1 antag | 2,400 tested, 18% active | agonist counterscreen; in the data active = activation above about 12%;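 also: 0% = vehicle wells and 100% = saturating stimulus response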
TAAR1 ag count = TAAR1 activation by candidate antagonists – cell-based, fluorescence, counter-screen for TAAR1 antagonist project | shares compounds with TAAR1 antag | hTAAR1 cell line, agonist mode | activation, % at 3 µM | 2,400 tested, 2% active; in the data active = activation above about 37%;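 also: CHO cells stably expressing TAAR1 with calcium dye readout; 0% = DMSO vehicle and 100% = full agonist response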
An asterisk follows results filed as active; nt = no result shown.

SMILES | OX1R antag-1 | CHO parental Ca | OX1R antag-2 | TAAR1 antag | TAAR1 agonist | TAAR1 nonsel count | TAAR1 antag conf | Ga16 ag counter | TAAR1 ag count
COc1cc(C)ccc1OCC(=O)OCC(=O)c1[nH]c(C)c(C(C)=O)c1C | 11.2 | -3.8 | 5.1 | 26.9 | 7.5 | nt | nt | nt | nt
Cn1cc(C(=O)NCCN2CCN(c3cccc(Cl)c3)CC2)c2c3ccccc3n(C)c2c1=O | -24.9 | -18.3 | 11.9 | 56.3* | 24.6 | 28.9* | 43.1 | 6.2 | 6.3
C[C@@H]1ON(C)[C@H]2C[C@H]3c4[nH]c5c(-c6ccc(F)cc6)cccc5c4CCN3C(=O)[C@@H]12 | nt | nt | nt | 21.4 | 2.7 | nt | nt | nt | nt
COc1ccc2nc(NC(=O)C3CCN(S(=O)(=O)c4cccc5nsnc45)CC3)sc2c1 | -6.9 | 4.8 | 23.6 | 61.3* | 21.9 | 34.0* | 55.6* | 11.4 | 11.1
O=C(CSc1ccccc1C(=O)N1CCCCC1)NCC1CCCCC1 | -23.7 | -22.6 | 24.2 | -15.2 | 1.0 | nt | nt | nt | nt
NC(=O)COc1cccc(/C=N/NC(=O)c2ccc(-n3cccc3)cc2)c1 | -12.7 | -5.7 | 10.3 | 84.0* | 6.5 | 18.4 | 55.2* | 4.6 | 2.6
COC(=O)C(Nc1ccccc1Cl)(c1cc(C)c(O)c(C)c1)C(F)(F)F (stereo not given) | 5.8 | 4.8 | 35.2 | 83.1* | 8.4 | 8.3 | 40.0 | 4.4 | 8.2
CC1=C(C(=O)Nc2cc(C(=O)N3CCN(c4cccc(C)c4C)CC3)ccc2C)SCCO1 | 4.5 | 12.4 | 11.1 | 61.8* | 6.5 | 34.0* | 45.8 | 5.2 | 4.0
O=[N+]([O-])c1ccc(/C=N/Nc2nc(N3CCCC3)nc(N3CCCC3)n2)o1 | -11.8 | -18.8 | 8.9 | 15.7 | 3.4 | nt | nt | nt | nt
Cc1ccc(C(C(=O)NC2CCCC2)N(Cc2ccc3c(c2)OCO3)C(=O)Cc2cccs2)cc1 (stereo not given) | -7.6 | -29.8 | 42.1 | 66.2* | 9.8 | 26.2* | 55.9* | 8.8 | 12.1
O=C(Cc1ccccc1F)Nc1nc(-c2ccc(F)cc2)cs1 | 0.2 | -12.4 | 57.1 | 73.9* | 4.9 | 30.0* | 59.4* | 8.7 | 13.7
CCOC(=O)C(NCc1ccc(OC)cc1)(NC(C)=O)C(F)(F)F (stereo not given) | -0.2 | -9.9 | 17.3 | 18.5 | -0.6 | nt | nt | nt | nt
COc1ccccc1NCCC(=O)O | 2.5 | 18.0 | 12.6 | -20.2 | 5.9 | nt | nt | nt | nt
Cc1ccc2nc(CN(C)C(=O)[C@H](CCc3ccccc3)NC(=O)[C@H]3O[C@@H](n4cnc5c(N)ncnc54)[C@H](O)[C@@H]3O)[nH]c2c1 | nt | nt | nt | 11.9 | 0.6 | nt | nt | nt | nt
Cc1cccc(NC(=O)CNC(=O)[C@@H](Cc2ccccc2)NC(=O)[C@H]2O[C@@H](n3ccc(=O)[nH]c3=O)[C@H](O)[C@@H]2O)c1C | nt | nt | nt | -23.7 | 2.4 | nt | nt | nt | nt
Cc1ccccc1Nc1ccc2nonc2c1[N+](=O)[O-] | nt | nt | nt | -15.8 | 0.2 | nt | nt | nt | nt
CN1C(=O)CSc2ccc(NC(=O)Nc3ccccn3)cc21 | -10.4 | -19.6 | 16.0 | 70.2* | 16.3 | 21.1 | 48.9* | 7.9 | 7.5
O=C(NCc1ccccc1)[C@@H]1CCCN1C(=O)[C@H]1CCCN1C(=O)c1c(F)cccc1F | nt | nt | nt | -10.6 | 1.2 | nt | nt | nt | nt
CCOC(=O)c1sc(NC(=O)C2CCC2)cc1C | -22.4 | -8.5 | 18.2 | -11.1 | 0.1 | nt | nt | nt | nt
COc1ccc(-c2cc(C(=O)NNC(=O)c3csc(N4CCOCC4)n3)c3ccccc3n2)cc1 | -16.9 | -21.4 | 13.1 | 60.8* | 9.3 | 30.1* | 44.6 | 6.5 | 5.2
